Compound activity (PubChem)
Yeast growth inh: reduces growth of yeast BB579 in restrictive medium | S. cerevisiae BB579 growth, OD615, 48 h | inhibition, % at 10 µM | 140,000 compounds, 0.51% hits | AID 804;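 active = inhibition above a set limit, 3 SD over the mean compound inhibition, cut at about 44% in these data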
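System: DeaD yeast strain BB579; buffer or medium: CSMM-D dextrose restrictive medium; technique: OD at 615 nm; schedule: 4 h cell preincubation, 48 h compound exposure, 30 °C humidified; doses: single 10 µM dose; controls: amphotericin B 10 µg/mL, positive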
Yeast life ext: extends the lifespan of yeast; inhibition of the nicotinamide effect, % at 10 µM; S. cerevisiae growth with nicotinamide, OD615; deaD strain in restrictive glucose medium; 130,000 compounds, 0.68% hits;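 active = inhibition above a set limit, placed 3 SD over the median of all compounds, cut at about 26% in these data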;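 also: 0% = nicotinamide-treated wells and 100% = cells grown without nicotinamide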
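Test system: DeaD-strain S. cerevisiae / Buffer or medium: restrictive glucose medium / Also added: nicotinamide 1.5 mM / Doses: one concentration, 10 µM, DMSO 0.25% / Schedule: 48 h at 30 °C / Signal: OD615 measurement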
S1P3 antag: antagonists of human S1P3 receptor; CHO S1P3 NFAT-BLA reporter, FRET fluorescence, antagonist mode; Q99500; 170,000 compounds, 0.27% hits; AID 485; inhibition, % at 4.98 µM;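 active = inhibition above the plate cutoff, the mean inhibition of test wells on that plate plus 3 SD, cut at about 28% in these data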;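 also: cells challenged with S1P at its EC80 of 0.8 µM; blue over green emission ratio from cleaved BLA substrate after 4 h stimulation; 0% = S1P-stimulated wells and 100% = unstimulated DMSO-only wells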
Target sequence (Q99500 whole entry, looked up): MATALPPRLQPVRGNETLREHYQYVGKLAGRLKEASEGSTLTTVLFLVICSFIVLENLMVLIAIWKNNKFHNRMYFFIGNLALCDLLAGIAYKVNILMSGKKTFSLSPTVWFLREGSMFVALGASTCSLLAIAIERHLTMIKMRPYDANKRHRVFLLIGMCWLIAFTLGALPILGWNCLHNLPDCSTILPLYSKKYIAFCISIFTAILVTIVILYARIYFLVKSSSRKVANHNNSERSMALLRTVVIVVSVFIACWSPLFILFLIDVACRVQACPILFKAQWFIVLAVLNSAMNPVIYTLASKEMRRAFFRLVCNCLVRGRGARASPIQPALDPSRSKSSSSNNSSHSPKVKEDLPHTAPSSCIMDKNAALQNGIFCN
Active calls of the source: *; . = no result shown. Sampled rows, rich in hits. Any-hit rate of the full collection: about 0.98%.

SMILES	Yeast growth inh	Yeast life ext	S1P3 antag
CCCCSc1nc(O)c(C2OC(=O)c3c2ccc(OC)c3OC)c(=O)n1C (stereo unspecified)	-37	61*	.
O=C(NC1CCCCC1)C1CCN(S(=O)(=O)c2cccc3cccnc23)CC1	3	-8	-15
Cc1[nH]oc(=O)c1N=Nc1c(Cl)cccc1Cl	2	37*	-9
Cn1cc(/C=C2\SC(=O)N(c3ccc(O)cc3)C2=O)c2ccccc21	.	.	10
Cc1nn2c3ccccc3nc2c2ccccc12	79*	-12	.
CCOC(=O)C1[C@H]2C(=O)N(CCCOC)C[C@]23C=C[C@H]1O3 (stereo partly specified)	-27	3	-15
O=C(CN1C(=O)CC(c2ccccc2)Sc2ccccc21)NCC1CCCO1 (stereo unspecified)	.	.	-11
N#CC(C#N)=CC1=C2OC(c3ccccc3)=CC(c3ccccc3)=C2CCC1	-61	0	.
CCCCCCCCC(=O)NC(NC(=S)N1CCOCC1)C(Cl)(Cl)Cl (stereo unspecified)	-24	.	.
COc1ccc(/C=N/NC(=O)c2cc(C34CC5CC(CC(C5)C3)C4)[nH]n2)cc1OC	-27	-4	-8
Cc1ccc(N=CC=C2OC(C)(C)C(C)(C)O2)cc1	-28	4	4
Cc1cc(NC(=O)CSc2n[nH]c(=O)[nH]c2=O)ccc1Br	.	.	-8
Cc1nc2scc(-c3ccc(Cl)cc3)c2c(=O)o1	-21	8	.
O=C1C(c2ccc(F)cc2)N(CC2COc3ccccc3O2)C(=O)CN1C1CCCCC1 (stereo unspecified)	-28	-1	.
Cc1ccc(COc2ccc(Br)cc2/C=N/O)cc1	89*	-8	.
CC1(C)Nc2ccc(O)cc2-c2c1ssc2=S	-23	-6	.
COCCCNc1c2c3c(cccc3[nH]c1=O)C(=O)c1ccccc1-2	0	35*	.
Cc1cc([N+](=O)[O-])ccc1NC(=O)c1cccc(NC(=O)C(C)C)c1	.	.	-3
CCCc1nc2ccccc2n1CCOc1ccccc1	-32	-3	.
O=C(/C=C/c1cn(CC(O)CN2CCCCC2)c2ccccc12)c1ccccc1 (stereo unspecified)	.	.	-5
CC(=O)/C(=N\Nc1cccc(Cl)c1)Sc1nnc(-c2ccccc2)n1-c1ccccc1	-26	0	-6
Nc1ccc(Sc2cnn(-c3ccccc3)c(=O)c2Cl)cc1	-21	-10	.
Cc1occc1C(=O)N/N=C/c1ccc(Br)s1	.	.	-12
CC1=[N+](C)N(c2ccccc2)C(=O)C1N=Cc1c(Cl)cccc1Cl (stereo unspecified)	-8	35*	-8
O=S(=O)(Nc1nc(-c2sccc2Cl)cs1)c1cc(Cl)ccc1Cl	-24	46*	.
SMILES	Yeast growth inh	Yeast life ext	S1P3 antag
CN=CC1=C(O)c2ccccc2C1=O	-22	-14	14
CCCCOC(=O)CN1C(=O)c2ccc(C(=O)OCCCC)cc2C1=O	-64	-24	-30
O=C(N/N=C/c1sc2ccccc2c1O)c1cccc2ccccc12	91*	-4	-7
Cc1ccc(NC(=O)CSc2nnc(C)n2CC2CCCO2)cc1 (stereo unspecified)	.	.	-16
Cc1ccc(/C=C/C(=O)NC2CCCCCCC2)o1	-66	38*	-8
Cc1nnc(SCC(=O)NC23CC4CC(CC(C4)C2)C3)s1	.	.	-3
O=C1CCC(CCC(=O)N2CCCC(C(=O)c3cccc(C(F)(F)F)c3)C2)=NN1 (stereo unspecified)	.	.	-6
N#C/C(=C\C=C\c1ccccc1)c1nc(-c2ccc3c(c2)OCO3)cs1	-14	3	-21
CC(=O)NCC12CC3CC(C1)CC(C(=O)O)(C3)C2	-21	-1	-8
CCS(=O)(=O)N1CCC(c2nc(-c3ccc(C)cc3)no2)CC1	2	60*	-27
CCC(C)Oc1nc2ccccc2nc1NS(=O)(=O)c1ccccc1 (stereo unspecified)	-39	26*	.
c1ccc(-c2nc(-n3ccnc3)nc(-n3ccnc3)n2)cc1	74*	-29	-14
FC(F)(F)c1cccc(-c2nnc3ccc(C(F)(F)F)cn23)c1	-40	-9	93*
N#C/C(=C\c1ccc(O)c([N+](=O)[O-])c1)C(=O)NCc1ccccc1	.	.	-7
COc1ccc(N2CCN(C(=O)C3CCCN(S(=O)(=O)c4cccc5cccnc45)C3)CC2)cc1 (stereo unspecified)	-26	-10	-1
COc1cccc(CN(C)C(=O)c2ccc3nccnc3c2)c1	-82	-8	.
O=C(O)c1ccccc1C(=O)NCc1cccnc1	-13	0	-17
OC(Cn1cncn1)(c1ccccc1)c1ccccc1	92*	-18	.
Cc1nc2ccccc2cc1C(=O)O	-19	0	.
Cc1cccnc1Nc1nc(-c2ccccn2)cs1	95*	-15	.
CCOC(=O)c1ccc2nc(NC(=O)C(C)C)sc2c1	-14	-20	-8
CC(C)(C)c1ccc(NC(=O)COC(=O)c2ccc([N+](=O)[O-])s2)cc1	100*	-11	-4
Cc1nc2c(=O)n(C)c(=O)n(C)c2nc1Cl	5	75*	3
COc1ccc(CNCCC2(Cc3ccccc3)CC(C)N(C)CC2C)cc1OC (stereo unspecified)	.	.	14
Cc1cc(C)n(-c2ncc3c(n2)N(C)CCOC3=O)n1	.	.	11
SMILES	Yeast growth inh	Yeast life ext	S1P3 antag
CCOC(=O)c1[nH]ncc1CN1CCCC(C(=O)c2ccc(OC)c(OC)c2)C1 (stereo unspecified)	.	.	7
Cc1ccc(-n2[nH]c(C)c(C=Nc3ccc(S(=O)(=O)Nc4nccs4)cc3)c2=O)c(C)c1	.	.	-7
O=C1N=c2ccccc2=C1c1c(O)n(-c2cccc(F)c2)[nH]c1=O	-6	33*	-10
Cc1ccc(OCC(=O)Nc2ccc([N+](=O)[O-])cc2)cc1	-30	-5	14
CN(C(=O)N1CCN(c2ccccn2)CC1)c1ccccc1	-34	11	.
CCCCCC(=O)NC(NC(=S)NC1CCS(=O)(=O)C1)C(Cl)(Cl)Cl (stereo unspecified)	-32	.	.
COc1ccc(/C=C(/C(=O)c2ccc(Cl)cc2Cl)n2cncn2)cc1	-12	43*	.
COc1ccc(CC(=O)NNC(=O)c2cccs2)cc1	-23	-1	-1
CC(C)Nc1nc(-c2ccccc2)nc(-n2ccnc2)n1	-23	-9	-39
COc1cc(/C=N/NC(=O)Nc2cccc3nsnc23)cc(OC)c1OC	-39	-6	.
S=C(NCc1ccc(Cl)cc1Cl)NC1CCCCC1	71*	4	3
O=C(CCl)NC(=O)NC12CC3CC(CC(C3)C1)C2	15	35*	3
O=C(O)c1ccccc1N/N=C/c1cc(Br)cc(Br)c1O	.	.	5
CSC1=N/C(=C\c2cccc(F)c2)C(=O)S1	-42	4	.
O=C1c2cccc3c(O)ccc(c23)C(=O)N1Cc1ccco1	.	.	-5
